Source: ChEMBL document CHEMBL4321820, “Identification and Optimization of Mechanism-Based Fluoroallylamine Inhibitors of Lysyl Oxidase-like 2/3” (J Med Chem, 2019)
Calls of active or inactive are those of the source. The calls are words filed in the database; no cut-off is given here.

Assays:
[1] = molecular target: T1, Lysyl oxidase homolog 2 (Homo sapiens) (UniProt Q9Y4K0); test: Irreversible inhibition of recombinant human C-terminal His-tagged […] (1-774 residues) expressed in mouse myeloma cells assessed as maximal inhibition at 30XIC50 incubated for 60 mins followed by 100-fold dilution prior to addition of putrescine as substrate and measured after 30 mins by jump dilution assay based Amplex-Red oxidation assay relative to control
T1 sequence (whole entry): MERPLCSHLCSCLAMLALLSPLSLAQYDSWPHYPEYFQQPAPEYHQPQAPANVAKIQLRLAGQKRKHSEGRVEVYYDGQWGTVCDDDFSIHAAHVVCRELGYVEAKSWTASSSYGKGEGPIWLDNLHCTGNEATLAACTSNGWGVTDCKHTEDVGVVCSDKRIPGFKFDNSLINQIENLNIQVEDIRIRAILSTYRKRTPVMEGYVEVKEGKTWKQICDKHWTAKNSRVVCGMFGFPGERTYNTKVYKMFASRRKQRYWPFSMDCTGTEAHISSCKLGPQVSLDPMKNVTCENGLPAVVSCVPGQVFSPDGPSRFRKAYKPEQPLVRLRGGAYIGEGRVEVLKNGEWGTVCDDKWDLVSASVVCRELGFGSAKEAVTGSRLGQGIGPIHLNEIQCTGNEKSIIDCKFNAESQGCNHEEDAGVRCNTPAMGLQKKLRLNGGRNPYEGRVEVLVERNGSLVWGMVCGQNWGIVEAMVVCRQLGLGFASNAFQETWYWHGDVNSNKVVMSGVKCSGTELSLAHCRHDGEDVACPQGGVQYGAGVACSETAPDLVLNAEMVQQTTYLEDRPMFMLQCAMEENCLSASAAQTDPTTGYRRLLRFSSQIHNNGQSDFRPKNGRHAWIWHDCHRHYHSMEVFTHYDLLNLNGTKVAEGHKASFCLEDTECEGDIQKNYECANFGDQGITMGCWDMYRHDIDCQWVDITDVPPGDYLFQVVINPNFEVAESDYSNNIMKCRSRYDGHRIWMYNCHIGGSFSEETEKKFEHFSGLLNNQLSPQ
Summary of the method: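 LOXL2 soaked 60 min at 37 °C with inhibitor at 30× IC50. Diluted 50-fold in assay buffer (1.2 M urea, 50 mM borate, pH 8.2), then 1:2 with reaction mix of Amplex Red 120 µM, HRP 1.5 U/mL and putrescine. Read out 30 min after substrate addition (ex 565/em 590, 37 °C). Percent activity followed over time after dilution.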

[2] = molecular target: T1, Lysyl oxidase homolog 2 (Homo sapiens); test: Inhibition of recombinant human LOXL2 assessed as inhibition of collagen cross linking compound replenishment for 5 days and measured on day 7 by UPLC-ESI-MS/MS analysis
[3] = molecular target: T1, Lysyl oxidase homolog 2 (Homo sapiens); test: Substrate competitive inhibition of recombinant human C-terminal His-tagged […] (1-774 residues) expressed in mouse myeloma cells using different concentrations of putrescine as substrate preincubated with enzyme for 30 mins followed by substrate addition and measured every 2.5 mins for 30 mins by substrate competition based Amplex-Red oxidation assay
Summary of the method: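 Recombinant LOXL2 incubated with inhibitor plus a range of putrescine concentrations before the reaction mix was added (120 µM Amplex Red, 1.5 U/mL HRP). Buffer was 1.2 M urea, 50 mM sodium borate, pH 8.2. Fluorescence (ex 565/em 590 nm) read every 2.5 min for 30 min at 37 °C.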

Homo sapiens = species: Homo sapiens; test: Displacement of [3H]PK11195 from human recombinant peripheral benzodiazepine receptor at 10 uM incubated for 15 mins by scintillation counting method
Summary of the method: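 Single-concentration screen at 10 µM in a panel of 119 enzyme and receptor targets under standard conditions; >50% inhibition of radioligand binding counted as a hit.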

[4] = Selectivity index, ratio of IC50 for recombinant human C-terminal His-tagged […] (1-774 residues) expressed in mouse myeloma cells to IC50 for LOX in bovine aorta
[5] = molecular target: T1, Lysyl oxidase homolog 2 (Homo sapiens); test: Inhibition of recombinant human C-terminal His-tagged […] (1-774 residues) expressed in mouse myeloma cells at 10XIC50 preincubated with bound enzyme for 30 mins followed by drug wash-out and later incubated with putrescine substrate and measured after 30 mins by Amplex-Red oxidation assay; type: cell-based
[6] = molecular target: T1, Lysyl oxidase homolog 2 (Homo sapiens); test: Time-dependent inhibition of recombinant human C-terminal His-tagged […] (1-774 residues) expressed in mouse myeloma cells assessed as inactivation constant using putrescine as substrate by kitz-wilson plot analysis
Summary of the method: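 Recombinant human LOXL2 preincubated with inhibitor for varying times at 37 °C, then 5 mM putrescine added with 120 µM Amplex Red and 1.5 U/mL HRP. Buffer was 1.2 M urea, 50 mM sodium borate, pH 8.2. Fluorescence read every 2.5 min for 30 min. Apparent Ki and kinact derived by Kitz–Wilson analysis.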

[7] = Metabolic stability of the compound in dog plasma assessed as SSAO/plasma amine oxidase-mediated compound oxidation preincubated with SSAO/primary amine oxidase inhibitor, semicarbazide followed by incubation with compound and measured after 1 hr; type: ADME, Canis lupus familiaris
[8] = molecular target: T2, Amine oxidase [copper-containing] 3 (Homo sapiens, UniProt Q16853); test: Inhibition of recombinant human SSAO using benzylamine as substrate preincubated with enzyme for 30 mins followed by substrate addition and measured every 2.5 mins for 30 mins by Amplex-Red oxidation assay; conditions: read-out: pIC50 (converted)
T2 sequence (Q16853 whole entry): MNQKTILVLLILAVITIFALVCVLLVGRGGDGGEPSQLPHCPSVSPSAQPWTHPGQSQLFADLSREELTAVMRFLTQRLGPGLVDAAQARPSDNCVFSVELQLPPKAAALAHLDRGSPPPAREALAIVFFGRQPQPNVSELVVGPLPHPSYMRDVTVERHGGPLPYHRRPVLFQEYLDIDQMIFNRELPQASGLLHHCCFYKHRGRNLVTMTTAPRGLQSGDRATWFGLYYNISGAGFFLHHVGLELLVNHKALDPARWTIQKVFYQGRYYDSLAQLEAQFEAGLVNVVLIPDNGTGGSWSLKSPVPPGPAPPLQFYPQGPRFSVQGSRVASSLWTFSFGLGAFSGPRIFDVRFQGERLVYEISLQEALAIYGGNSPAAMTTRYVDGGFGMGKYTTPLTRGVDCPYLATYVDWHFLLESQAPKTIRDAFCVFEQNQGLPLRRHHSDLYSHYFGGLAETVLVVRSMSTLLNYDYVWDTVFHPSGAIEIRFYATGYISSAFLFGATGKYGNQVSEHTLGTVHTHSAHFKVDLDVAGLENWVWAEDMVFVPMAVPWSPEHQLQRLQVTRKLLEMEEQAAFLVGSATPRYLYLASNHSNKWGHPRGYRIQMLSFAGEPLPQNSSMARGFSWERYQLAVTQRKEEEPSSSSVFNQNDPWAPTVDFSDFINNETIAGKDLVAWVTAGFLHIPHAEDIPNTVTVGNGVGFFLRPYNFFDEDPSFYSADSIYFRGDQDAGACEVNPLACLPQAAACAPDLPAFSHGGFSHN

[9] = molecular target: T3, Amine oxidase [flavin-containing] B (Homo sapiens, UniProt P27338); test: Inhibition of recombinant human MAOB expressed in baculovirus infected in BTI cells using benzylamine as substrate preincubated with enzyme for 30 mins followed by substrate addition and measured every 2.5 mins for 30 mins by Amplex-Red oxidation assay; conditions: human, 0.5 h
T3 sequence (P27338 whole entry): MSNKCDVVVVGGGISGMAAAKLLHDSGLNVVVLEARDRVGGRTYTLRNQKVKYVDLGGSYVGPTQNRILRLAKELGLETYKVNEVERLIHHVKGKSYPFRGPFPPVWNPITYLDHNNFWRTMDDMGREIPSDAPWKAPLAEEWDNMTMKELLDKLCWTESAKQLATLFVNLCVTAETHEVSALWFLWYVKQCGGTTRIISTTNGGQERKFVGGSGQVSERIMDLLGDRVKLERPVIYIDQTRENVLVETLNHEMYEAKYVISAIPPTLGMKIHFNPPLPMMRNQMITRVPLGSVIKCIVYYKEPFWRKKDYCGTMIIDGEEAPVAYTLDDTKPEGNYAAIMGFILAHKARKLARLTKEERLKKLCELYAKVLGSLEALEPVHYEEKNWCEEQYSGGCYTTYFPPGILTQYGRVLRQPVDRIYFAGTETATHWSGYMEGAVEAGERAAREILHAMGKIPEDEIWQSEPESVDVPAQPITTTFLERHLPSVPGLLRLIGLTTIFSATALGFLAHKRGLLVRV

[10] = system: SSAO/plasma amine oxidase; test: Metabolic stability of the compound in dog plasma assessed as SSAO/plasma amine oxidase-mediated compound oxidation by measuring parent compound remaining after 1 hr; type: ADME, Canis lupus familiaris; conditions: read-out: Stability
Summary of the method: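 Compound incubated in dog plasma; percentage of parent compound remaining measured after 1 hour.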

Lysyl oxidase homolog 2 = molecular target: T4, Lysyl oxidase homolog 2 (Homo sapiens, UniProt Q9Y4K0); test: Inhibition of recombinant human C-terminal His-tagged […] (1-774 residues) expressed in mouse myeloma cells using putrescine as substrate preincubated with enzyme for 30 mins followed by substrate addition and measured every 2.5 mins for 30 mins by Amplex-Red oxidation assay; conditions: read-out: pIC50 (converted)
T4 sequence (Q9Y4K0 whole entry): T1 sequence (whole entry)
Summary of the method: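 LOXL2 enzyme preincubated with compound for 30 min at 37 °C, then Amplex Red (120 µM) / HRP (1.5 U/mL) mix containing 5 mM putrescine added. Buffer: 1.2 M urea, 50 mM sodium borate, pH 8.2. H2O2 fluorescence (ex 565/em 590) read every 2.5 min for 30 min at 37 °C; BAPN 100 µM as positive control; n≥2.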

Protein-lysine 6-oxidase = molecular target: T5, Protein-lysine 6-oxidase (Bos taurus, UniProt P33072); test: Inhibition of LOX in bovine aorta using putrescine as substrate preincubated with enzyme for 30 mins followed by substrate addition and measured every 2.5 mins for 30 mins by Amplex-Red oxidation assay; type: tissue-based; conditions: read-out: pIC50 (converted)
T5 sequence (P33072 whole entry): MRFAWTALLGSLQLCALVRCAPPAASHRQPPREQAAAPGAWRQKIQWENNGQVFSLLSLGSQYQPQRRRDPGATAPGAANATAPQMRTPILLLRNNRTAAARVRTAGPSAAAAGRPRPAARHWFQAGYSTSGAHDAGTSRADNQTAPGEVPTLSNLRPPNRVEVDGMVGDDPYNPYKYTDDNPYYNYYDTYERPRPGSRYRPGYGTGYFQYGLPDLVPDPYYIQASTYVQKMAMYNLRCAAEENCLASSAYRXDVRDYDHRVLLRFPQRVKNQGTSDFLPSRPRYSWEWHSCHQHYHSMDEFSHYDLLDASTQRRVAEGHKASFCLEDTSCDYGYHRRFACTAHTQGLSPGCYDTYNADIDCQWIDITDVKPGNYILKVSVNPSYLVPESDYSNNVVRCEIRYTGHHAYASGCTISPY
Summary of the method: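 LOX extracted from calf aorta after PBS washing with 4 M urea/50 mM borate pH 8.2, concentrated on 10 kDa filters into 1.2 M urea/borate with protease inhibitors. Preincubated 30 min at 37 °C with compound, then Amplex Red/HRP with 10 mM putrescine; fluorescence read every 2.5 min for 30 min.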

| Imax [1] | inhibition [2] | inhibition [3] | inhibition (Homo sapiens) | inhibition [5] | Kinact [6] | Stability [7] | IC50 [8] | pIC50 [9] | remaining at 1 h [10] | IC50 (Lysyl oxidase homolog 2) | IC50 (Protein-lysine 6-oxidase) | SMILES | IC50 ratio [4] |
| --- | --- | --- | --- | --- | --- | --- | --- | --- | --- | --- | --- | --- | --- |
| > 80% | Dose-dependent effect | Active | > 50% | Active | 0.89 min⁻¹ |  |  |  |  |  |  | Cc1c(-c2cccc(S(=O)(=O)N(C)C)c2)c2cc(C(=O)O)ccc2n1C/C(F)=C/CN | > 300 |
|  |  |  |  |  |  | Stable | > 31.6 µM | Not Active | 0% | 20 nM | 794 nM | CN(C)S(=O)(=O)c1ccc(OCc2cn(C/C(F)=C/CN)nn2)c(Cl)c1.Cl |  |
